Compounds with a hit are over-represented: about 3% of the library has one in this group of screens.
MC4R antagonist = MC4R antagonists of cAMP signaling, primary screen, cell-based, TR-FRET, antagonist arm of biased-ligand search; inhibition, % at 6.5 µM; Melanocortin receptor 4 (Homo sapiens), P32245; MC4R-expressing cells, MTII-stimulated cAMP, LANCE TR-FRET; AID 540295, 2011; actives 0.48% (n = 360,000);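 active = inhibition above its plate's cutoff, the mean of tested wells on that plate plus 3 SD, cut at about 29% in these data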
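System: U2OS cells stably expressing human melanocortin 4 receptor (MC4R). Reagent: Melanotan II challenge after compound preincubation. Doses: 6.5 µM. Times: 30-min compound, 1-h challenge, 1-h detection, room temperature. Measured by: TR-FRET with Eu-cAMP and labeled anti-cAMP, 671 nm. Replicates: singlicate.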
Beta2AR agonist = beta2AR agonists driving receptor internalization, primary screen, cell-based, FAP fluorogen, flow cytometry; Beta-2 adrenergic receptor (Homo sapiens), P07550; Am2.2-beta2AR cells; response, % (no concentration beside the values); actives 0.43% (n = 340,000); AID 504454, 2011;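 active = response above a set limit, near 3 SD of response in nonfluorescent compounds, cut at about 42% in these data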
Target sequence (P07550 whole entry, looked up): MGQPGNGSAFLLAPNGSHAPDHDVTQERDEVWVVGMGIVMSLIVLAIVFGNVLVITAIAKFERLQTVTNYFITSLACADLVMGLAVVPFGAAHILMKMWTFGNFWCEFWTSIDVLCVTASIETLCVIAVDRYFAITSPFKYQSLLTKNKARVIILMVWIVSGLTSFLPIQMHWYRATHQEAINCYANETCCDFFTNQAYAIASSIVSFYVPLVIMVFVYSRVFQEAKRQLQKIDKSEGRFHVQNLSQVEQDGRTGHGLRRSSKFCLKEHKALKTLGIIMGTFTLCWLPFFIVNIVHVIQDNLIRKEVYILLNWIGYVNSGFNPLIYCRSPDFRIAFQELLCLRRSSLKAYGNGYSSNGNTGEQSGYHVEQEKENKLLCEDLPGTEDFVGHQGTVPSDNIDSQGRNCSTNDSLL
MC4R barr agon = MC4R agonists recruiting beta-arrestin, primary screen, cell-based, luminescence, agonist arm of biased-ligand search; U2OS MC4R beta-arrestin complementation; percent of melanotan II response, DMSO zero; activation, % at 8.9 µM; actives 0.98% (n = 360,000); AID 540308, 2011;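 active = activation above a per-plate cutoff, the mean activation of sample wells on that plate plus 3 SD, cut at about 8% in these data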
ABHD5 PLIN5 PPI = ABHD5-PLIN5 interaction inhibitors, primary screen, cell lysate, split luciferase complementation, luminescence; Perilipin-5 (Homo sapiens) + 1-acylglycerol-3-phosphate O-acyltransferase ABHD5 (Homo …; Split G. princeps luciferase complementation, 4 h; inhibition, % at 4 µM; actives 0.78% (n = 360,000); AID 602281, 2012;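 active = inhibition above the mean inhibition across every tested compound plus 3 SD, cut at about 22% in these data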
PfG6PD inh = PfG6PD enzyme inhibitors, primary screen, biochemical, fluorescence intensity, uHTS; AID 504690, 2011; glucose-6-phosphate dehydrogenase-6-phosphogluconolactonase (Plasmodium falciparum 3D7); actives 0.78% (n = 350,000); PfGluPho enzyme, NADPH resazurin-diaphorase fluorescence; inhibition, % at 20 µM;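 active = inhibition reaching at least a set limit at 20 µM in the primary screen, cut at about 59% in these data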
MC4R barr conf = MC4R beta-arrestin agonists, retest, confirmation, cell-based, luminescence, U2OS. shares compounds with MC4R barr agon. U2OS MC4R beta-arrestin recruitment; scaled DMSO 0%, Melanotan II 100%. activation, % at 8.9 µM. actives 31% (n = 2,400);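 active = mean activation across replicates above the hit cutoff set in the earlier primary screen, cut at about 8% in these data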
MOR DOR agonist = agonists of MOR-DOR heterodimerization, counter-screen for MC4R biased agonist project, cell-based, luminescence. shares compounds with MC4R barr agon. U2OS PathHunter beta-arrestin, beta-gal luminescence; percent of deltorphin B response, DMSO zero. activation, % at 9.2 µM. actives 5.8% (n = 2,400). AID 602194, 2012;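 active = mean activation across replicates exceeds the hit threshold derived in the earlier primary screen, cut at about 18% in these data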
Numbers stand for hits; 0 = inactive; - = not tested or not shown.

SMILES	MC4R antagonist	Beta2AR agonist	MC4R barr agon	ABHD5 PLIN5 PPI	PfG6PD inh	MC4R barr conf	MOR DOR agonist
COc1ccc(-c2nc(-c3ccc(NC(=O)c4ccc(Br)o4)cc3)no2)cc1OC	0	0	45	0	0	22	46
O=C(Nc1ccc(Cl)cn1)c1cc2c(s1)-c1ccccc1OC2	0	0	9.8	0	0	8.3	0
O=c1c(Cl)c(N/N=C/c2ccc(Cl)cc2)cnn1-c1ccccc1	0	0	18	0	0	9.4	0
CC1CC(C)(C)CC2(C1)NC(=O)N(CC(=O)OCc1ccc(Br)cc1)C2=O (configuration not stated)	0	0	14	0	0	0	0
O=C(Nc1ccc2c(c1)N(S(=O)(=O)c1cccs1)CCC2)c1c(F)cccc1F	0	0	0	0	0	-	-
Cn1c2ccccc2c2cnn(CC(=O)Nc3ccc(F)cc3F)c(=O)c21	0	0	16	0	0	0	0
CCc1ccc(-n2nc3ccc(NC(=O)c4ccc5c(c4)OCO5)cc3n2)cc1	0	0	11	0	0	0	0
Fc1cc(Br)ccc1Nc1nc2ccccc2n2nnnc12	0	0	14	0	0	9.6	0
Cc1cccnc1C(c1ccc(F)cc1)N(C)C(=O)C1CCN(CCOc2ccc(Cl)cc2Cl)CC1 (configuration not stated)	0	-	11	0	-	18	0
C#CCOCCOCCOCCNc1nc(N2CCN(C(=O)[C@H]([C@@H](C)CC)n3cc(CCCN=C(N)N)nn3)CC2)nc(N2CCN(C(=O)[C@H](C)n3cc(CCCN=C(N)N)nn3)CC2)n1	-	-	-	-	0	-	-
O=C(Nc1ccc2nn(-c3ccccc3)nc2c1)c1ccc(Br)o1	0	0	13	0	0	17	0
Cc1cccc(C)c1OCC(O)CN1CCC(CN2C(=O)c3cccc4cccc(c34)C2=O)CC1 (configuration not stated)	0	0	0	0	0	-	-
Cc1ccc(C(=O)Cn2c(C(=O)/C=C/c3ccccc3)nc3ccccc32)cc1	0	0	20.4	0	0	21.0	0
O=C(O)Cn1c(O)c(C2=c3ccccc3=NC2=O)sc1=O	0	0	0	0	0	-	-
C/C(Cn1cnc([N+](=O)[O-])n1)=N\NC(=O)c1ccc(Br)cc1	0	0	0	0	0	-	-
CCCCCCCCCCC(C(=O)O)C1(C(=O)O)CCC(=O)O1 (configuration not stated)	0	-	0	0	-	-	-
COc1cccc(C(C(=O)NC2CCCC2)N(C(=O)c2ccco2)c2ccc(C(C)=O)cc2)c1OC (configuration not stated)	0	0	0	0	0	-	-
COc1ccc(NC(=O)C2(C)CCN2C(=O)Cc2ccc(Cl)cc2Cl)cc1OC (configuration not stated)	0	-	0	0	-	-	-
O=C(Nc1ccccc1OC(F)F)c1ccc(S(=O)(=O)N2CCCC2)cc1	0	0	0	0	0	-	-
Cc1ccc(OCC(=O)NC(=S)Nc2cccc(NC(=O)c3ccc(Cl)cc3Cl)c2)cc1	0	0	22	0	0	0	0
CCOC(=O)c1c(C)oc2ccc(O)c(CN(C)C)c12	0	0	0	0	0	-	-
Cc1cc(C)nc(Nc2n[nH]c(COc3ccc4ccccc4c3)n2)n1	0	0	16	0	0	0	0
CC(=O)NC(=S)Nc1ccc(NC(=O)COc2ccc(Cl)cc2Cl)cc1	0	0	31	0	0	0	0
Cc1ccc2nc(SCC(=O)Nc3cc(C)on3)c(C)cc2c1	0	0	11	0	0	0	0
CCOc1ccccc1NC(=S)NC1CC2CCC1C2 (configuration not stated)	0	0	0	0	0	-	-
SMILES	MC4R antagonist	Beta2AR agonist	MC4R barr agon	ABHD5 PLIN5 PPI	PfG6PD inh	MC4R barr conf	MOR DOR agonist
CN(C)c1ccc(CNC(=O)C2(C)Cc3c(-c4cccc(C(F)(F)F)c4)ccnc3O2)cc1 (configuration not stated)	0	-	0	0	-	-	-
CCOC(=O)c1cc(-c2ccccc2)sc1NC(=O)CSc1nnc(N)s1	0	0	11	0	0	0	0
CC(C)=C1C2CCC1C1C(=O)N(c3nc(-c4ccccc4)c(C)s3)C(=O)C21 (configuration not stated)	0	0	0	0	0	-	-
Cc1ccc(Oc2ccc(Cl)cc2NC(=O)c2ccc(F)cc2F)cc1	0	0	11	0	0	0	0
Cc1c(C(=O)Nc2ccc(-c3nnc4n3CCCCC4)cc2)oc2c1ccc1ccccc12	0	0	11.4	0	0	0	0
CC1CCc2nc(NC(=O)CSc3nc4ccccc4o3)sc2C1 (configuration not stated)	0	0	13.9	0	0	0	0
C=CCNC(=S)N/N=C/c1ccc(-c2ccc(Cl)cc2Cl)o1	0	0	10.4	0	0	0	0
CCOC(=O)c1oc2ccc(S(=O)(=O)N3CCC(C)CC3)cc2c1C	0	0	12.6	0	0	0	0
Cc1oc(-c2cccc(Br)c2)[n+]([O-])c1C	0	0	0	0	0	-	-
Cc1ccc(S(=O)(=O)N2CCCN(S(=O)(=O)c3ccc(C(F)(F)F)cc3)CC2)cc1	0	0	28	0	0	14	30
CC(C)c1nnc(NC(=O)c2nc(S(=O)(=O)Cc3ccccc3F)ncc2Cl)s1	-	-	-	-	0	-	-
CCN(Cc1ccccc1)S(=O)(=O)c1ccc(S(=O)(=O)N(Cc2ccccn2)Cc2ccco2)cc1	0	0	13	0	0	0	0
Cc1ccc2nc(NC(=O)c3cccc(-c4cc5ccccc5oc4=O)c3)sc2c1	-	-	-	-	0	-	-
O=C(CC(C(=O)O)c1ccc(Cl)cc1)c1ccccc1 (configuration not stated)	0	0	0	0	0	-	-
C[C@@H]1CCCCCCCCC(=O)OCCN(C(=O)OC(C)(C)C)[C@H](C)CCCCCCCCC(=O)OCCN(C(=O)OC(C)(C)C)[C@H](C)CCCCCCCCC(=O)OCCN(C(=O)OC(C)(C)C)[C@H](C)CCCCCCCCC(=O)OCCN1C(=O)OC(C)(C)C	0	0	0	0	0	-	-
O=C(COC(=O)c1ccccc1O)NCCC1=CCCCC1	0	0	0	0	0	-	-
CCCCCCCCCc1conc1C(=O)CP(=O)(OC)OC	-	-	-	0	-	-	-
CCCCn1c(=O)c(CCC(=O)OCC(=O)Nc2ccc(F)c(Cl)c2)nc2ccccc21	0	0	10	0	0	0	0
Cc1cccc(CNC(=O)c2sc(=O)n(Cc3ccc(S(C)(=O)=O)cc3)c2C)c1	0	-	0	0	-	-	-
COC(=O)c1ccccc1SC(CC(=O)c1ccccc1)c1ccc(F)cc1 (configuration not stated)	0	0	0	0	0	-	-
CCCCC(=O)Nc1cccc(NC(=S)NC(=O)COc2ccccc2Cl)c1	0	0	18	0	0	13	0
O=C(NCc1ccc2c(c1)OCO2)C(=O)NCC1OCCN1S(=O)(=O)c1ccccc1 (configuration not stated)	0	0	0	0	0	-	-

Source: PubChem BioAssay (several laboratories)
